{
  "source": "ChEMBL document CHEMBL4842325",
  "about": "“Lanosterol 14α-demethylase (CYP51)/histone deacetylase (HDAC) dual inhibitors for treatment of Candida tropicalis and Cryptococcus neoformans infections” (Eur J Med Chem, 2021)",
  "key": {"Cryptococcus neoformans [1]": {"test_system": "Cryptococcus neoformans", "assay": "Downregulation of RPD3 mRNA expression in Cryptococcus neoformans H99 at 2 ug/ml measured after 24 hrs by qRT-PCR analysis", "format": "functional", "details": "dose 2.0 µg/ml", "how_it_was_run": "(§1)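 Exponentially growing C. neoformans H99 inoculated into 50 mL YPD with compound and incubated 35 °C for 24 h. Cells ground in liquid nitrogen before total RNA isolation, then reverse transcription and real-time RT-qPCR. Means ± SD of three independent assays.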"}, "Candida tropicalis [2]": {"test_system": "Candida tropicalis", "assay": "Inhibition of CYP51 in Candida tropicalis 5008 assessed as ergosterol level at 4 ug/ml by GC-MS analysis (reference value: 84.91%)", "set-up": "scale not given: the % may be the effect or the level left", "details": "dose 4.0 µg/ml"}, "Candida albicans [3]": {"test_system": "Candida albicans", "assay": "Antifungal activity against fluconazole-sensitive Candida albicans 10061 assessed as inhibition of fungal growth", "format": "functional"}, "Cryptococcus neoformans [4]": {"test_system": "Cryptococcus neoformans", "assay": "Downregulation of CLR61 mRNA expression in Cryptococcus neoformans H99 at 2 ug/ml measured after 24 hrs by qRT-PCR analysis", "format": "functional", "details": "dose 2.0 µg/ml", "how_it_was_run": "as §1"}, "Candida tropicalis [5]": {"test_system": "Candida tropicalis", "assay": "Downregulation of MDR1 mRNA expression in Candida tropicalis 5008 at 4 ug/ml measured after 24 hrs by qRT-PCR analysis", "format": "functional", "details": "dose 4.0 µg/ml", "how_it_was_run": "(§2)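 Exponential-phase C. tropicalis 5008 inoculated into 10 mL YPD with compound at several concentrations, DMSO as blank control. Incubated 35 °C for 24 h. Total RNA isolated on columns and reverse-transcribed. Real-time RT-PCR with ACT1 as internal control. Mean of 3 independent assays ± SD.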"}, "Cryptococcus neoformans [6]": {"test_system": "Cryptococcus neoformans", "assay": "Downregulation of HDA1 mRNA expression in Cryptococcus neoformans H99 at 2 ug/ml measured after 24 hrs by qRT-PCR analysis", "format": "functional", "details": "dose 2.0 µg/ml", "how_it_was_run": "as §1"}, "Cryptococcus neoformans [7]": {"test_system": "Cryptococcus neoformans", "assay": "Antifungal activity against Cryptococcus neoformans H99 infected in ICR mouse model assessed as reduction in fungal burden in brain at 20 mg/kg, po administered once a day for 5 days", "format": "functional, organism-based", "details": "time 5.0 day", "how_it_was_run": "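Immunosuppression by intraperitoneal cyclophosphamide 24 h before infection. Infected on day 0 by intravenous 2 × 10⁵ CFU C. neoformans H99. Oral treatment once daily for 5 consecutive days, starting 24 h post infection; saline group as blank. Brains taken on day 6 and homogenized, dilutions plated on SDA at 35 °C for 48 h. Colonies counted for burden; groups compared by ANOVA.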"}, "Candida tropicalis [8]": {"test_system": "Candida tropicalis", "assay": "Downregulation of CDR1 mRNA expression in Candida tropicalis 5008 at 4 ug/ml measured after 24 hrs by qRT-PCR analysis", "format": "functional", "details": "dose 4.0 µg/ml", "how_it_was_run": "as §2"}, "Candida tropicalis [9]": {"test_system": "Candida tropicalis", "assay": "Inhibition of CYP51 in Candida tropicalis 5008 assessed as unknown sterol level at 4 ug/ml by GC-MS analysis (reference value: 6.48%)", "set-up": "scale not given: the % may be the effect or the level left", "details": "dose 4.0 µg/ml"}, "Candida albicans [10]": {"test_system": "Candida albicans", "assay": "microbe, parasite or virus in culture", "format": "functional", "details": "7781"}, "Candida tropicalis [11]": {"test_system": "Candida tropicalis", "assay": "Antifungal activity against fluconazole-resistant Candida tropicalis 5008 assessed as inhibition of cell proliferation at 32 ug/ml measured for 48 hrs by time growth curve assay", "format": "functional, organism-based", "details": "dose 32.0 µg/ml", "how_it_was_run": "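Exponential-phase cells from YEPD resuspended in 3 mL fresh RPMI 1640 at 1 × 10⁵ cells/mL (C. tropicalis 5008) or 1 × 10⁶ cells/mL (C. neoformans H99). Compound at several concentrations; cultures shaken at 240 rpm, 30 °C. Growth read as OD₆₃₀ at 0, 6, 12, 24, 36 and 48 h. Done in triplicate.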"}, "Cryptococcus neoformans [12]": {"test_system": "Cryptococcus neoformans", "assay": "Downregulation of CAP60 gene expression in Cryptococcus neoformans H99 at 2 ug/ml measured after 24 hrs by qRT-PCR analysis", "format": "functional", "details": "dose 2.0 µg/ml", "how_it_was_run": "as §1"}, "Candida albicans [13]": {"test_system": "Candida albicans", "assay": "microbe, parasite or virus in culture", "format": "functional", "details": "4108"}, "Candida tropicalis [14]": {"test_system": "Candida tropicalis", "assay": "Downregulation of ERG11 mRNA expression in Candida tropicalis 5008 at 4 ug/ml measured after 24 hrs by qRT-PCR analysis", "format": "functional", "details": "dose 4.0 µg/ml", "how_it_was_run": "as §2"}, "Cryptococcus neoformans [15]": {"test_system": "Cryptococcus neoformans", "assay": "Inhibition of CYP51 in Cryptococcus neoformans H99 assessed as lanosterol level at 4 ug/ml by GC-MS analysis", "set-up": "scale not given: the % may be the effect or the level left", "details": "dose 4.0 µg/ml"}, "[16]": {"assay": "Inhibition of HDAC in Cryptococcus neoformans H99 using Boc-Lys(Ac)-AMC as substrate preincubated with protoplast for 12 hrs followed by incubation with substrate for 6 hrs by fluorimetric assay"}},
  "note": "Activity calls are given as the source filed them. No cut-off for these calls is given here.",
  "data": [
    {"smiles": "O=C(CCCCCCCOc1ccc(CN2CCN(CC(O)(Cn3cncn3)c3ccc(F)cc3F)CC2)cc1)NO", "note": "(stereo unspecified)", "values": [
      {"measurement": "inhibition", "setting": "Cryptococcus neoformans [1]", "value": "Active"},
      {"measurement": "Activity", "setting": "Candida tropicalis [2]", "value": 1.51, "unit": "%"},
      {"measurement": "MIC80", "setting": "Candida albicans [3]", "value": 16, "unit": "µg/mL"},
      {"measurement": "inhibition", "setting": "Cryptococcus neoformans [4]", "value": "Active"},
      {"measurement": "inhibition", "setting": "Candida tropicalis [5]", "value": "Active"},
      {"measurement": "inhibition", "setting": "Cryptococcus neoformans [6]", "value": "Active"},
      {"measurement": "Activity", "setting": "Cryptococcus neoformans [7]", "value": "Active"},
      {"measurement": "inhibition", "setting": "Candida tropicalis [8]", "value": "Active"},
      {"measurement": "Activity", "setting": "Candida tropicalis [9]", "value": 1.31, "unit": "%"},
      {"measurement": "MIC80", "setting": "Candida albicans [10]", "value": 1, "unit": "µg/mL"},
      {"measurement": "Activity", "setting": "Candida tropicalis [11]", "value": "Active"},
      {"measurement": "inhibition", "setting": "Cryptococcus neoformans [12]", "value": "Active"},
      {"measurement": "MIC80", "setting": "Candida albicans [13]", "value": 8, "unit": "µg/mL"},
      {"measurement": "inhibition", "setting": "Candida tropicalis [14]", "value": "Active"},
      {"measurement": "Activity", "setting": "Cryptococcus neoformans [15]", "value": 9.59, "unit": "%"},
      {"measurement": "IC50", "setting": "[16]", "value": 12.6, "unit": "µM"}
    ]}
  ]
}
